Bioassay records (PubChem)
STEP inh: STEP (human) phosphatase inhibition; recombinant STEP, OMFP fluorogenic substrate, fluorescence; inhibition, % at 20 µM; 360,000 tested, 0.25% active; AID 588621;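 active = inhibition at 20 µM, scaled per plate between control wells, above about 37%, limit read from the data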;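 also: 0% = DMSO with enzyme and substrate and 100% = substrate only without enzyme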
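System: isolated STEP enzyme; schedule: 20 min enzyme reaction at room temperature, protected from light; medium: Bis-Tris buffer pH 6.0, 2.5 mM DTT, 0.005% Tween 20; signal: fluorescence, 480/540 nm; dosing: single compound dose of 20 µM, 1% DMSO final; also added: OMFP substrate, 25 µM final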
SUMO1 PPI mod: modulators of human SUMO1-mediated protein-protein interactions; P63165; inhibition, % at 20 µM; 360,000 tested, 0.33% active; SUMO1 binding to a labelled peptide, TR-FRET, 1 h; in the data active = inhibition above about 37%
Rpn11 inh: Rpn11 (human) deubiquitinase inhibition; 360,000 tested, 0.59% active; human 26S proteasome, Ub4-pepOG fluorescence polarization; 20S core pre-blocked with epoxomicin; inhibition, % at 20 µM;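 active = inhibition at 20 µM, scaled to each plate's controls, above about 33%, limit read from the data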
LMPTP block: blocks human LMPTP phosphatase; P24666; recombinant LMPTP-A, OMFP fluorogenic substrate, fluorescence intensity; inhibition, % at 20 µM; 360,000 tested, 0.22% active;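 active = compounds that cut the enzyme signal by at least half of the control window in the single-dose screen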;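 also: plate controls were DMSO wells with enzyme plus substrate for no effect and substrate without enzyme for full effect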
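Buffer or medium: Bis-Tris pH 6.0, DTT, detergent; Assay system: LMPTP-A enzyme; Quantity: 0.625 nM enzyme; Detection: endpoint fluorescence intensity; Times: 50 min dark incubation at room temperature; Controls: substrate-only low control, DMSO enzyme-plus-substrate high control; Doses: single 20 µM dose; Read-out: percent inhibition versus substrate-only and uninhibited controls; Reagent: 400 µM OMFP.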
Scp-1 inhibitor: blocks human Scp-1 phosphatase activity; inhibition, % at 20 µM; Q9GZU7; Recombinant Scp1, phosphopeptide, malachite green phosphate absorbance; 340,000 tested, 0.88% active;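 active = inhibition above about 50% at 20 µM, limit read from the data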;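 also: plate controls were DMSO wells with enzyme for no effect and wells lacking enzyme for full effect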
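Assay system: SCP-1 catalytic fragment, aa 76-261 | Buffer or medium: Tris acetate buffer pH 5.5 with MgCl2 and Tween-20 | Compound: One concentration, 20 µM, with 1.0% DMSO | Also added: Phospho 17-mer peptide substrate | Signal: Absorbance at 630 nm | Incubation: 45 min enzyme reaction at room temperature | Measure: % inhibition of SCP-1 phosphate liberation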
DNMT1 block: DNMT1 (human) enzyme inhibition. inhibition (reported as % activation of signal), % at 10 µM. P26358. AID 588458. DNMT1 molecular beacon, Hinp1I cleavage, fluorescence. 360,000 tested, 0.83% active; in the data active = inhibition above about 50%
Target sequence (P26358 504-1616 limits assumed): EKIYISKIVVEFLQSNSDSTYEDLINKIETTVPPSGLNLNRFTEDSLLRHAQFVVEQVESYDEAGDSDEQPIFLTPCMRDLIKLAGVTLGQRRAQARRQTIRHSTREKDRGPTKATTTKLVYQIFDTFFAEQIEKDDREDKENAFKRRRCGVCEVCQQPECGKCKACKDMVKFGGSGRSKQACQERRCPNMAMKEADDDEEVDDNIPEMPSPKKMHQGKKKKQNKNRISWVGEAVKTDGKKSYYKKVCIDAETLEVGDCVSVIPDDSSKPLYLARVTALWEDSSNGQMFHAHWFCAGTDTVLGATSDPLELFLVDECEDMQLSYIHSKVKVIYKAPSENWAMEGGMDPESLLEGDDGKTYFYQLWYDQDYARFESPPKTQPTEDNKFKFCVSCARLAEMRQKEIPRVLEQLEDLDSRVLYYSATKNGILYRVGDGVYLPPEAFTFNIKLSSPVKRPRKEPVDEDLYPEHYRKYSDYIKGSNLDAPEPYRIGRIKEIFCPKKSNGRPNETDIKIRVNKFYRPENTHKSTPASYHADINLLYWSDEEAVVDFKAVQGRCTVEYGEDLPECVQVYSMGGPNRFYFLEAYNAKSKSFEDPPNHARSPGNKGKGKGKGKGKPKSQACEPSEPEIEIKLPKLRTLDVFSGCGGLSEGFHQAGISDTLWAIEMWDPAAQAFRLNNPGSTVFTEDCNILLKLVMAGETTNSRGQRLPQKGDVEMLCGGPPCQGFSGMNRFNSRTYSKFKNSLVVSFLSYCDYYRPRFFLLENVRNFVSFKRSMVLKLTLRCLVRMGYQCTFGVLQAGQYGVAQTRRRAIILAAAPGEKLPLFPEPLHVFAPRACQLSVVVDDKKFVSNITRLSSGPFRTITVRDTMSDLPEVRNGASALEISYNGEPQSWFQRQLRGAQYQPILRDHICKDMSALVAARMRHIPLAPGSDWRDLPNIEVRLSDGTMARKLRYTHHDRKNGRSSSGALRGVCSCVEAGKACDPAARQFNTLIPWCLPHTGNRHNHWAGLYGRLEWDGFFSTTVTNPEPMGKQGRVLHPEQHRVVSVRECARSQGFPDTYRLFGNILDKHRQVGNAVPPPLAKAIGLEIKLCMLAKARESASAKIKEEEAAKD
STEP conf: confirmation of human STEP phosphatase inhibitors | shares compounds with STEP inh | recombinant STEP, OMFP fluorogenic substrate, fluorescence | inhibition, % at 20 µM | 520 tested, 32% active | AID 623866; call rule not given here;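 also: 0% = enzyme with substrate plus DMSO and 100% = substrate without enzyme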
* = called active by the depositor; . = not tested or not shown. In the library only some 2.3% were active in any assay of this set; here they are far more common.

SMILES | STEP inh | SUMO1 PPI mod | Rpn11 inh | LMPTP block | Scp-1 inhibitor | DNMT1 block | STEP conf
S=C(NCCN1CCOCC1)C(=S)NCCN1CCOCC1 | 41.5* | -19.1 | -2.0 | -2.3 | -2.2 | 4.5 | 12.9
O=C(Nc1cccc(C(F)(F)F)c1)c1cc2ncc(Br)cn2n1 | 31.6 | 0.5 | 2.8 | 10.2 | 7.4 | 11.5 | .
CCCCN(CC)Cc1ccc(CNC(=S)Nc2c(C)cc(C)cc2C)o1 | 84.8* | 1.5 | 7.2 | -0.6 | -12.9 | -1.4 | 45.2*
S=C(NCCN1CCOCC1)NC1CCCCC1 | 8.1 | 5.1 | 0.7 | -1.9 | -6.2 | 1.2 | .
O=Cc1ccc(OCc2nnsc2Cl)cc1 | 0.5 | 1.8 | -3.4 | 0.8 | -9.0 | 2.3 | .
Cc1cc(Cl)ccc1NC(=S)N(CCCN1CCOCC1)Cc1cccs1 | 57.2* | -0.3 | -5.3 | -2.4 | -1.7 | 8.9 | 11.7
COc1cc(OC)cc(C(=O)Nc2nnc(SCC(=O)NCc3ccco3)s2)c1 | -0.9 | 2.1 | -2.0 | 0.0 | -6.1 | 2.7 | .
CCc1nnc(NC(=O)[C@@H](NC(=O)c2cc(OC)cc(OC)c2)C(C)C)s1 | -1.6 | -2.7 | -0.9 | -1.2 | 3.1 | 3.9 | .
Clc1ccc(Cl)c(-c2nc(-c3ccncc3)no2)c1 | 44.0* | 32.6 | 2.4 | 43.5 | 2.4 | 23.2 | 11.8*
O=C(CCn1c(=S)oc2ccccc21)Nc1cccc(F)c1 | -0.4 | -1.2 | 11.4 | 2.1 | -6.5 | 30.9 | .
CN1CCN(C(=S)C(=O)Nc2ccc(Br)cc2)CC1 | 94.5* | 0.4 | 0.8 | 1.2 | -4.2 | -0.1 | 76.9*
Cn1c(SCC(=O)NCC2CCCO2)nc2scc(-c3ccccc3)c2c1=O (stereo unspecified) | 0.5 | -0.8 | 0.0 | -0.6 | -4.9 | 2.8 | .
COC(=O)COc1ccc(/C=C2/SC(=O)N(CC(=O)N3CCCC3)C2=O)cc1Br | -3.9 | -14.8 | 2.4 | -1.1 | -2.3 | -0.5 | .
CCOC(=O)c1c(NC(=O)OC)sc(C(=O)N(CC)CC)c1C | 81.8* | -3.0 | 3.4 | 0.7 | -3.3 | -2.1 | 52.1*
Cc1ccc(NC(=O)CCn2c(=S)oc3ccccc32)cc1F | 48.3* | 10.8 | 9.6 | 35.6 | 25.5 | 41.7 | 38.1*
CCCCN=Cc1c(C)[nH]n(-c2ccccc2)c1=S | 4.9 | -2.6 | -1.4 | -0.1 | 4.6 | -1.8 | .
CC1=C(O)C(=O)C(C2=C(O)C(=O)C(C)=C(O)C2=O)=C(O)C1=O | 65.1* | -12.7 | -2.3 | 3.8 | -1.3 | 1.1 | 21.2*
O=C1OCC=C1NNC(=O)c1cccnc1 | -1.8 | 2.5 | -2.5 | 0.2 | -6.0 | -2.0 | .
CCOc1ccc(NC(=O)Nc2cc(C(=O)O)ccc2N2CC3CC(C2)c2cccc(=O)n2C3)cc1 (stereo unspecified) | 0.5 | 7.3 | 4.9 | 0.8 | -3.1 | 2.5 | .
CCCn1c(SCC(=O)c2c(C)[nH]c(C)c2C(=O)OCC)nc2ccccc21 | 59.0* | 3.9 | -2.8 | 0.8 | -3.9 | 2.6 | 25.8
O=C(NN=Cc1ccccc1O)c1cccc([N+](=O)[O-])c1 | 59.3* | 38.3 | 28.7 | 81.8* | 96.7* | 36.2 | 100.3*
Nc1nc(Nc2ccccc2)nc(NC2CCCCC2)c1[N+](=O)[O-] | 0.9 | -9.7 | 5.4 | 1.0 | 7.5 | -4.1 | .
COc1ccc(NS(=O)(=O)c2cccc(C(=O)NN=Cc3ccc(OC)c(O)c3)c2)cc1 | -2.6 | -4.5 | -0.7 | -0.4 | 0.0 | -10.2 | .
CC(C)c1ccc(OCC(=O)Nc2ccccc2C(=O)N2CCOCC2)cc1 | 2.1 | -3.8 | 0.7 | -0.3 | 0.0 | 1.3 | .
COC(=O)c1ccc([N+](=O)[O-])cc1N1C(=O)C2C3CCC(C3)C2C1=O (stereo unspecified) | 63.8* | -18.3 | -4.3 | -1.8 | -8.1 | -1.4 | -3.4
SMILES | STEP inh | SUMO1 PPI mod | Rpn11 inh | LMPTP block | Scp-1 inhibitor | DNMT1 block | STEP conf
O=C1CCCc2c1sc1nc3n(c(=O)c21)CCCCC3 | 45.4* | -21.4 | -1.9 | -0.4 | -11.3 | 6.6 | -9.6
O=C(NCC1OCCCN1S(=O)(=O)c1cc(F)ccc1F)C(=O)NC1CCCCC1 (stereo unspecified) | -2.0 | 0.7 | -2.8 | -0.7 | -1.1 | -2.2 | .
O=C(NCCCNC(=O)c1cnccn1)c1ccc(Br)cc1 | 59.4* | 3.8 | -5.3 | -1.9 | -0.6 | -0.1 | -0.4
c1ccc(OCc2nnc3n2N=C(c2ccccc2)CS3)cc1 | 70.3* | -5.0 | -1.8 | 0.6 | -5.2 | -1.7 | -0.4
COc1cccc(CN(c2ccccc2C(=O)O)S(=O)(=O)c2ccc(C)cc2)c1 | 2.9 | 8.9 | 3.8 | -1.9 | -7.7 | -0.9 | .
COc1ccc(NC(=S)N2CCC(N(C)CC3CCCO3)CC2)cc1Cl (stereo unspecified) | 49.8* | -1.8 | 3.5 | -5.1 | 1.6 | 7.2 | 42.2*
CCOC(=O)c1c(C)nc(C)c2c(=O)oc3ccccc3c12 | 3.0 | 4.4 | -8.7 | -0.4 | 15.4 | -0.1 | .
O=C(NCC(O)CN1CCOCC1)c1ccc([N+](=O)[O-])cc1 (stereo unspecified) | -0.6 | -24.6 | -0.6 | -1.4 | -4.0 | 2.3 | .
CCOCCCNC(=S)NC1CC2CCC(C1)N2Cc1ccccc1 (stereo unspecified) | 55.4* | 2.2 | -0.1 | 0.7 | -2.5 | -0.1 | 24.7
CC(=O)Nc1ccc(C(=O)CN2CCN(c3ccccc3)CC2)cc1 | 47.4* | 69.8* | 8.2 | 4.2 | -0.8 | -7.0 | 16.1
C=CCN(C(=O)c1csnn1)C(C(=O)NCc1ccc(F)cc1)c1cccs1 (stereo unspecified) | 1.1 | -1.4 | 12.7 | 0.3 | -4.9 | 3.0 | .
COc1ccc(OC)c(NC(=O)c2cccc(NC(=O)c3ccccc3C(=O)O)c2)c1 | 2.4 | 0.9 | 3.7 | -1.0 | -3.0 | -0.6 | .
CC(OC(=O)c1cccc(S(=O)(=O)Nc2cccc(C(F)(F)F)c2)c1)C(=O)Nc1ccc2c(c1)OCCO2 (stereo unspecified) | 60.7* | 7.4 | 1.7 | 3.4 | -9.6 | -17.4 | 18.8
CN1CCN(C(=S)Nc2ccc(S(N)(=O)=O)cc2)CC1 | 81.3* | 3.8 | -2.0 | -2.7 | -2.2 | -4.5 | 38.8*
COc1ccc(NC(=O)c2c[nH]c(=O)n(-c3ccc(C)c(C)c3)c2=O)cc1OC | -1.3 | 10.3 | -3.2 | 1.4 | -9.1 | 0.3 | .
CN1CCN(Cc2nc3ccccc3c(=O)n2Cc2nc(-c3cccc([N+](=O)[O-])c3)cs2)CC1 | 42.9* | -18.8 | 7.2 | 4.5 | -2.5 | -17.5 | 12.7
CCc1cccc(C)c1NC(=S)N(CCCN1CCOCC1)Cc1cccnc1 | 41.0* | 4.0 | -1.5 | -5.2 | -5.2 | 0.8 | 4.6
N#Cc1ccc(-c2c(-c3ccccc3)ncc3cc(F)ccc23)cc1 | 1.2 | -1.5 | -4.9 | 1.4 | 5.0 | 6.2 | .
